For assay [1], the species on record is Homo sapiens. Kind of assay: Log concentration that produces maximum response against epinephrine-induced platelet aggregation. The format is functional, organism-based.
Assay [2] is filed under the species Homo sapiens. Kind of assay: Inhibition potency against primary wave responses to epinephrine. The format is functional, organism-based. As to conditions: read-out: pA2 (converted).
The species named for assay [3] is Homo sapiens. The assay can be described thus: Stimulatory activity against serotonin secretion (SEC). The format is functional, organism-based.
Assay [4] is filed under the species Homo sapiens. The assay can be described thus: Inhibition of AA+phentolamine by the compound in response of AGG. The format is functional, organism-based. The method, boiled down:
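Citrated platelet-rich plasma from medication-free human volunteers was read by Born turbidometric aggregometry. Phentolamine (1 μM) was added 1 min before the drug and 2 min before arachidonic acid, used at the minimum concentration giving maximal aggregation. IC50 was taken from the maximal change in light transmittance after 4 min, read from percent inhibition versus log concentration plots. Data are from 3–5 preparations.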

Assay [5] is filed under the species Homo sapiens. The assay can be described thus: Inhibition of ADP by the compound in response of AGG. The format is functional, organism-based. The essentials: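 The drug was added 1 min before ADP, used at the minimum concentration giving maximal aggregation, in citrated human platelet-rich plasma from medication-free donors. Born turbidometric aggregometry was used. IC50 came from the maximal change in light transmittance after 6 min, using percent inhibition versus log concentration plots. Data are from 3–5 preparations.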

The species named for assay [6] is Homo sapiens. Kind of assay: Inhibition of Arachidonic acid by the compound in response of AGG. The format is functional, organism-based. The method, boiled down: (§1)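 Human platelet-rich plasma from medication-free volunteers, citrate anticoagulated (9:1). Inducer at the minimum concentration giving maximal aggregation. Inhibitor added 1 min before inducer. Turbidometric (Born) aggregation read as the maximal change in light-transmittance amplitude after 4 min. U46619 runs include 1 mM aspirin. IC50 taken from percent inhibition vs log concentration plots; 3–5 preparations.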

The species entered for assay [7] is Homo sapiens. The assay can be described thus: Inhibition of U-46,619 by the compound in response of AGG. The format is functional, organism-based. The essentials:
as §1

The species named for assay [8] is Homo sapiens. The assay can be described thus: Inhibition of U-46,619 + phentolamine by the compound in response of AGG. The format is functional, organism-based. The method, boiled down: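 Human citrated platelet-rich plasma was incubated with 1 mM aspirin. Phentolamine (1 μM) was added 1 min before the drug and 2 min before U46619, used at the minimal maximally-aggregating concentration. Turbidometric aggregation was followed, and IC50 was based on the maximal transmittance change at 4 min, from percent inhibition versus log concentration plots. Data are from 3–5 preparations.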

The target of assay [9] is Serotonin (5-HT) receptor. The assay can be described thus: Inhibition of AA+phentolamine by the compound in response of SEC. The format is functional, Homo sapiens. The essentials: (§2)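 Phentolamine 1 μM added 1 min before the test drug and 2 min before the inducer (AA or U46619, at minimum maximally effective concentration). Aspirin 1 mM in U46619 runs. Secretion read as radioactivity release. IC50 from percent inhibition vs log concentration; 3–5 preparations.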

Assay [10] has as its target Serotonin (5-HT) receptor. The assay can be described thus: Inhibition of ADP by the compound in response of SEC. The format is functional, Homo sapiens. The method, boiled down:
(§3)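 Inducer at the minimum concentration giving maximal aggregation; inhibitor added 1 min before it. Dense-granule secretion measured as release of radioactivity. U46619 runs include 1 mM aspirin. IC50 from percent inhibition vs log concentration; 3–5 preparations.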

Assay [11] deals with Serotonin (5-HT) receptor. The assay can be described thus: Inhibition of Arachidonic acid by the compound in response of SEC. The format is functional, Homo sapiens. The method, boiled down:
as §3

Assay [12] has as its target Serotonin (5-HT) receptor. The assay can be described thus: Inhibition of U-46,619 by the compound in response of SEC. The format is functional, Homo sapiens. The essentials:
as §3

Assay [13] addresses Serotonin (5-HT) receptor. The assay can be described thus: Inhibition of U-46,619 + phentolamine by the compound in response of SEC. The format is functional, Homo sapiens. The essentials: as §2
For assay [14], the species on record is Homo sapiens. Kind of assay: Inhibitory concentration of compound against primary aggregation of induced by R-8. The format is functional, organism-based.
The species entered for assay [15] is Homo sapiens. Kind of assay: Effective concentration for primary wave aggregation was determined. The format is functional, organism-based. The essentials:
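Citrated (9:1) platelet-rich plasma from medication-free human donors. Compound given alone to platelets preincubated 1 min with 1 mM aspirin. Born turbidometric aggregation, maximal change in light transmittance amplitude. EC50 taken from individual plots of percent response versus log concentration. Values in parentheses give number of experiments.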

For assay [16], the species on record is Homo sapiens. Kind of assay: Effective concentration for secondary wave aggregation was determined. The format is functional, organism-based.
For assay [17], the species on record is Homo sapiens. The assay can be described thus: Log concentration that produces maximum response against epinephrine-induced platelet aggregation (primary wave AGG). The format is functional, organism-based.

Five molecules from ChEMBL document CHEMBL1124737, “Synthesis and alpha 2-adrenoceptor effects of substituted catecholimidazoline and catecholimidazole analogues in human platelets” (J Med Chem, 1990) can be followed below.

For `Oc1ccc(C(O)c2ncc[nH]2)cc1O` (configuration not stated), in the assay filed under Homo sapiens [1], the EC50 (as a rule, the concentration giving half of the maximal effect) is 38.9 µM.
`Oc1ccc(C[C@H]2CNC=N2)cc1O`: the Kb in the assay listed under Homo sapiens [2] was 3.24 µM.
On to `Cl.Oc1ccc(Cc2ncc[nH]2)cc1O`, for which the IC50 (usually the concentration that gives 50% inhibition) in the assay filed under Homo sapiens [3] was 36.3 µM; in the assay listed under Homo sapiens [4], 145 µM; in the assay listed under Homo sapiens [5] it was 263 µM; in the assay filed under Homo sapiens [6] it was 661 µM; in the assay listed under Homo sapiens [7] it was 1620 µM; in the assay filed under Homo sapiens [8] it was 741 µM. Further, the “Log IC50” value is -3.79 in assay [9]; -3.46 in [10]; -3.18 in assay [11]; -2.81 in assay [12]; -3.09 in assay [13].
With `COC(=O)[C@@H]1[C@H]2C[C@H]3c4[nH]c5ccccc5c4CCN3C[C@@H]2CC[C@@H]1O` [YOHIMBINE], the IC50 in the assay listed under Homo sapiens [14] amounted to 1.1 µM.
As to `Oc1ccc(C[C@@H]2CNC=N2)cc1O`, the EC50 is 5.03 µM in the assay listed under Homo sapiens [15], 4.89 µM in the assay filed under Homo sapiens [16] and 5.13 µM in the assay filed under Homo sapiens [17].
